# Results from different studies.
# Protocols differ between the studies behind these lines.
# Target: Serine/threonine-protein kinase BRSK1 (BRSK1, Homo sapiens, UniProt Q8TDC3)
# One construct used (Q8TDC3 1-778): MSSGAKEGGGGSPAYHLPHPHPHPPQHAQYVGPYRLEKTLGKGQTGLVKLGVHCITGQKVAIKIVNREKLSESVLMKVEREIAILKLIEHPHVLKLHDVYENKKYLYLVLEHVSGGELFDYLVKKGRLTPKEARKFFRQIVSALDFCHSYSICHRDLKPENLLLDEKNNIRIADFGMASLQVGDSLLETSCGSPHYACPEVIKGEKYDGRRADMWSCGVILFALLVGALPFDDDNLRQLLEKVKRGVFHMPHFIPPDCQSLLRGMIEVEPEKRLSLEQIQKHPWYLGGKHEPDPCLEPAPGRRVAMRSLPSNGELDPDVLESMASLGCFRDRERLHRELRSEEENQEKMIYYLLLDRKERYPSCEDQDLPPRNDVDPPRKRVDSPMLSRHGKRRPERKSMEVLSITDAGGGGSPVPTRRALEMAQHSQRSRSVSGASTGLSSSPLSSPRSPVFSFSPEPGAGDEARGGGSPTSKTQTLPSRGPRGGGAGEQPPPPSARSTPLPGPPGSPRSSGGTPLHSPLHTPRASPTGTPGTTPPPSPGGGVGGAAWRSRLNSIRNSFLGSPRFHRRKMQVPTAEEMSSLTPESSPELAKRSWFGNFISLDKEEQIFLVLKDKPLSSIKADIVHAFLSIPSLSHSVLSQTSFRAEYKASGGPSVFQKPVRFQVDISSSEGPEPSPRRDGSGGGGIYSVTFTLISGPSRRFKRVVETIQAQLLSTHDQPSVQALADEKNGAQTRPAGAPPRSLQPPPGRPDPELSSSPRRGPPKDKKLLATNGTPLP
SMILES,observed,mode,method,tested at,measurement,value
C=CC(=O)N1CCC([C@@H]2CCNc3c(C(N)=O)c(-c4ccc(Oc5ccccc5)cc4)nn32)CC1,enzyme activity,inhibitor,,1 µM,inhibition,0%
COc1ccc2oc(-c3ccc4nc(N)oc4c3)c/c(=N\c3ccccc3NC(=O)CCN)c2c1,binding,,,1 µM,remaining binding,103%
Cc1ccc(NC(=O)c2ccnc(C(F)(F)F)c2)cc1-c1cc(OCCO)nc(N2CCOCC2)c1,binding,,,1 µM,remaining binding,93%
C#Cc1cc(-c2cc(Nc3nc(N[C@@H](C)c4ccc(F)cn4)ncc3Cl)n[nH]2)ccc1C=O,enzyme activity,inhibitor,,0.2 µM,inhibition,10.3%
COc1ccc2[nH]c3c4[nH]c5ccc(OC)cc5c4c4c(c3c2c1)C(=O)NC4=O,binding,,,1 µM,remaining binding,10%
CCCCC(=O)Nc1ccc(-c2ccc3ncn(CCC)c(=O)c3c2)cn1,binding,,competition with immobilised ligand,0.5 µM,remaining binding,100%
CO[C@@H]1[C@H](N(C)C(=O)c2ccccc2)C[C@H]2O[C@]1(C)n1c3ccccc3c3c4c(c5c6ccccc6n2c5c31)C(=O)NC4,enzyme activity,inhibitor,,1 µM,inhibition,48%
C1=C/COCc2cc(ccc2OCCN2CCCC2)Nc2nccc(n2)-c2cccc(c2)COC/1,binding,,,0.1 µM,remaining binding,99%
